Source: ChEMBL document CHEMBL4190234, “Design, synthesis and anticancer activity of new monastrol analogues bearing 1,3,4-oxadiazole moiety” (Eur J Med Chem, 2017)

Columns and labels:
Type in all cases: functional
[1] = system: CCRF-CEM; assay: Growth inhibition of human CCRF-CEM cells at 10 uM incubated for 48 hrs by sulforhodamine B assay relative to control; conditions: read-out: GI
Outline: (§1)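 Single-dose screen at 10 μM final: cells in RPMI 1640, 5% FBS, 2 mM L-glutamine, plated 5,000–40,000/well, preincubated 24 h at 37°C, 5% CO2; drug 48 h; adherent cells fixed with 10% TCA, suspension cells with 16% TCA; SRB stain, absorbance 515 nm; percentage growth versus untreated control, with time-zero plates.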

[2] = system: HL-60(TB); assay: Growth inhibition of human HL-60(TB) cells at 10 uM incubated for 48 hrs by sulforhodamine B assay relative to control; conditions: HL-60, 48 h, read-out: GI
Outline: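 Single dose of 10 µM in the NCI ~60-line panel. Cells grown in RPMI 1640 with 5% FBS and 2 mM L-glutamine, plated and pre-incubated 24 h, then exposed 48 h at 37°C under 5% CO2. Suspension cells fixed with TCA (16% final) and stained with sulforhodamine B, A515 read. Reported as percent growth versus untreated control and as GI%.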

[3] = system: MOLT-4; assay: Growth inhibition of human MOLT4 cells at 10 uM incubated for 48 hrs by sulforhodamine B assay relative to control; conditions: MOLT-4, 48 h, read-out: GI; outline: as §1
[4] = system: HOP-92; assay: Growth inhibition of human HOP92 cells at 10 uM incubated for 48 hrs by sulforhodamine B assay relative to control; conditions: HOP-92, 48 h, read-out: GI; outline: as §1
[5] = system: NCI-H322M; assay: Growth inhibition of human NCI-H322M cells at 10 uM incubated for 48 hrs by sulforhodamine B assay relative to control; conditions: read-out: GI; outline: as §1
[6] = system: NCI-H460; assay: Growth inhibition of human NCI-H460 cells at 10 uM incubated for 48 hrs by sulforhodamine B assay relative to control; conditions: NCI-H460, 48 h, read-out: GI; outline: as §1
[7] = system: NCI-H522; assay: Growth inhibition of human NCI-H522 cells at 10 uM incubated for 48 hrs by sulforhodamine B assay relative to control; conditions: NCI-H522, 48 h, read-out: GI; outline: as §1
[8] = system: COLO 205; assay: Growth inhibition of human COLO205 cells at 10 uM incubated for 48 hrs by sulforhodamine B assay relative to control; conditions: COLO 205, 48 h, read-out: GI; outline: as §1
[9] = system: HCC 2998; assay: Growth inhibition of human HCC2998 cells at 10 uM incubated for 48 hrs by sulforhodamine B assay relative to control; conditions: HCC 2998, 48 h, read-out: GI; outline: as §1
[10] = system: HCT-116; assay: Growth inhibition of human HCT116 cells at 10 uM incubated for 48 hrs by sulforhodamine B assay relative to control; conditions: HCT-116, 48 h, read-out: GI; outline: as §1
[11] = system: HCT-15; assay: Growth inhibition of human HCT15 cells at 10 uM incubated for 48 hrs by sulforhodamine B assay relative to control; conditions: HCT-15, 48 h, read-out: GI; outline: as §1
[12] = system: HT-29; assay: Growth inhibition of human HT-29 cells at 10 uM incubated for 48 hrs by sulforhodamine B assay relative to control; conditions: HT-29, 48 h, read-out: GI; outline: as §1
[13] = system: KM12; assay: Growth inhibition of human KM12 cells at 10 uM incubated for 48 hrs by sulforhodamine B assay relative to control; conditions: KM12, 48 h, read-out: GI; outline: as §1
[14] = system: SF-268; assay: Growth inhibition of human SF268 cells at 10 uM incubated for 48 hrs by sulforhodamine B assay relative to control; conditions: SF-268, 48 h, read-out: GI
Outline: (§2)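 NCI single-dose screen: cells grown in RPMI 1640 with 5% FBS and 2 mM L-glutamine, plated at 5,000–40,000 cells/well and preincubated 24 h at 37 °C, 5% CO2. Compounds taken from DMSO stock and tested at final 10 µM for 48 h. Cells fixed with TCA, stained with 0.4% SRB, absorbance read at 515 nm. Percentage growth calculated against untreated controls; controls held DMSO at the same dilution.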

[15] = system: SF-295; assay: Growth inhibition of human SF295 cells at 10 uM incubated for 48 hrs by sulforhodamine B assay relative to control; conditions: SF-295, 48 h, read-out: GI; outline: as §2
[16] = system: SNB-75; assay: Growth inhibition of human SNB75 cells at 10 uM incubated for 48 hrs by sulforhodamine B assay relative to control; conditions: SNB-75, 48 h, read-out: GI; outline: as §2
[17] = system: LOX IMVI; assay: Growth inhibition of human LOXIMVI cells at 10 uM incubated for 48 hrs by sulforhodamine B assay relative to control; conditions: read-out: GI; outline: as §1
[18] = system: M14; assay: Growth inhibition of human M14 cells at 10 uM incubated for 48 hrs by sulforhodamine B assay relative to control; conditions: M14, 48 h, read-out: GI; outline: as §1
[19] = system: MDA-MB-435; assay: Growth inhibition of human MDA-MB-435 cells at 10 uM incubated for 48 hrs by sulforhodamine B assay relative to control; conditions: MDA-MB-435, 48 h, read-out: GI; outline: as §1
[20] = system: SK-MEL-5; assay: Growth inhibition of human SK-MEL-5 cells at 10 uM incubated for 48 hrs by sulforhodamine B assay relative to control; conditions: SK-MEL-5, 48 h, read-out: GI; outline: as §2
[21] = system: IGROV-1; assay: Growth inhibition of human IGROV1 cells at 10 uM incubated for 48 hrs by sulforhodamine B assay relative to control; conditions: IGROV-1, 48 h, read-out: GI; outline: as §1
[22] = system: OVCAR-4; assay: Growth inhibition of human OVCAR4 cells at 10 uM incubated for 48 hrs by sulforhodamine B assay relative to control; conditions: OVCAR-4, 48 h, read-out: GI; outline: as §1
[23] = system: OVCAR-5; assay: Growth inhibition of human OVCAR5 cells at 10 uM incubated for 48 hrs by sulforhodamine B assay relative to control; conditions: OVCAR-5, 48 h, read-out: GI; outline: as §1
[24] = system: 786-0; assay: Growth inhibition of human 786-0 cells at 10 uM incubated for 48 hrs by sulforhodamine B assay relative to control; conditions: 786-0, 48 h, read-out: GI; outline: as §1
[25] = system: A498; assay: Growth inhibition of human A498 cells at 10 uM incubated for 48 hrs by sulforhodamine B assay relative to control; conditions: A498, 48 h, read-out: GI; outline: as §1
[26] = system: RXF 393; assay: Growth inhibition of human RXF393 cells at 10 uM incubated for 48 hrs by sulforhodamine B assay relative to control; conditions: RXF 393, 48 h, read-out: GI; outline: as §1
[27] = system: TK-10; assay: Growth inhibition of human TK10 cells at 10 uM incubated for 48 hrs by sulforhodamine B assay relative to control; conditions: TK-10, 48 h, read-out: GI; outline: as §2
[28] = system: UO-31; assay: Growth inhibition of human UO31 cells at 10 uM incubated for 48 hrs by sulforhodamine B assay relative to control; conditions: UO-31, 48 h, read-out: GI; outline: as §2
[29] = system: MCF7; assay: Growth inhibition of human MCF7 cells at 10 uM incubated for 48 hrs by sulforhodamine B assay relative to control; conditions: MCF7, 48 h, read-out: GI; outline: as §1
[30] = system: Hs-578T; assay: Growth inhibition of human Hs 578T cells at 10 uM incubated for 48 hrs by sulforhodamine B assay relative to control; conditions: read-out: GI; outline: as §1

Compound	inhibition of growth at 10 µM [1]	inhibition of growth at 10 µM [2]	inhibition of growth at 10 µM [3]	inhibition of growth at 10 µM [4]	inhibition of growth at 10 µM [5]	inhibition of growth at 10 µM [6]	inhibition of growth at 10 µM [7]	inhibition of growth at 10 µM [8]	inhibition of growth at 10 µM [9]	inhibition of growth at 10 µM [10]	inhibition of growth at 10 µM [11]	inhibition of growth at 10 µM [12]	inhibition of growth at 10 µM [13]	inhibition of growth at 10 µM [14]	inhibition of growth at 10 µM [15]	inhibition of growth at 10 µM [16]	inhibition of growth at 10 µM [17]	inhibition of growth at 10 µM [18]	inhibition of growth at 10 µM [19]	inhibition of growth at 10 µM [20]	other results
CCOC(=O)C1=C(C)NC(SCc2nnc(-c3ccc(Cl)cc3)o2)=NC1c1cccc(Cl)c1 (stereo not given)	38.2%	80.4%	45%	49%	< 10%	< 10%	74.6%	29.6%	10.3%	56.5%	29.5%	46.4%	16%	< 10%	25.5%	16.8%	17.7%	26.2%	< 10%	< 10%	inhibition of growth at 10 µM [21]: 14.6%; inhibition of growth at 10 µM [22]: 16.9%; inhibition of growth at 10 µM [23]: 10.5%; inhibition of growth at 10 µM [24]: 43%; inhibition of growth at 10 µM [25]: < 10%; inhibition of growth at 10 µM [26]: < 10%; inhibition of growth at 10 µM [27]: 30.3%; inhibition of growth at 10 µM [28]: 35.9%; inhibition of growth at 10 µM [29]: 32%; inhibition of growth at 10 µM [30]: < 10%
CC(=O)C1=C(C)NC(SCc2nnc(-c3ccc(C)cc3)o2)=NC1c1ccc(F)cc1 (stereo not given)	11.9%	19.2%	< 10%	< 10%	< 10%	< 10%	14.1%	< 10%	< 10%	< 10%	< 10%	< 10%	< 10%	< 10%	< 10%	< 10%	< 10%	< 10%	< 10%	< 10%	inhibition of growth at 10 µM [21]: 11%; inhibition of growth at 10 µM [22]: < 10%; inhibition of growth at 10 µM [23]: 10.4%; inhibition of growth at 10 µM [24]: 15.4%; inhibition of growth at 10 µM [25]: < 10%; inhibition of growth at 10 µM [26]: < 10%; inhibition of growth at 10 µM [27]: 14.4%; inhibition of growth at 10 µM [28]: 16.4%; inhibition of growth at 10 µM [29]: < 10%; inhibition of growth at 10 µM [30]: < 10%
